# In the library only some 2.1% were active in any assay of this set; here they are far more common.
# Runt-CBFb FRET = blocks binding of human RUNX1 Runt domain to CBFb. Q01196+Q13951. Cerulean-Runt/Venus-CBFb FRET ratio 530/480, 1 h. inhibition, % at 20 µM. 220,000 compounds, 0.46% hits. AID 1496;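 active means inhibition over about 50% at 20 µM in the single-dose screen, limit read from the data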
#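 Assay system: Cerulean-Runt domain fusion protein, energy donor; Signal: fluorescence energy transfer, 422 nm excitation, 530/480 nm emission; Timing: 1 h compound exposure, room temperature; Control set: unlabeled CBFb; Medium: Tris buffer pH 7.5 with salts and BSA; Compound: single test concentration of 20 µM, 1% DMSO final; Probe or stimulus: Venus-CBFb 100 nM.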
# p97 ATPase inh = human p97 ATPase inhibition | P55072 | recombinant p97 ATPase, Kinase-Glo ATP luminescence, 3 h | inhibition, % at 8 µM | 220,000 compounds, 0.42% hits | AID 1481; in the data active means inhibition above about 15%
# Tb hexokinase = blocks Trypanosoma brucei hexokinase 1 activity. recombinant TbHK1, G6PDH-coupled NADH A340. AID 1430. inhibition, % at 10 µM. 220,000 compounds, 0.11% hits;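 active means inhibition of 50% or more in the single-dose primary screen; inactive means inhibition below 50%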
# Hck-Nef inh = human Hck-Nef kinase inhibition; Recombinant Hck-YEEI plus Nef, Z-Lyte FRET kinase assay; P08631; inhibition, % at 20 µM; 220,000 compounds, 0.68% hits; AID 463187;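 active means Hck-Nef kinase inhibition above about 50%, limit read from the data; inactive means inhibition below that limit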
# Target sequence (P08631 whole entry, looked up): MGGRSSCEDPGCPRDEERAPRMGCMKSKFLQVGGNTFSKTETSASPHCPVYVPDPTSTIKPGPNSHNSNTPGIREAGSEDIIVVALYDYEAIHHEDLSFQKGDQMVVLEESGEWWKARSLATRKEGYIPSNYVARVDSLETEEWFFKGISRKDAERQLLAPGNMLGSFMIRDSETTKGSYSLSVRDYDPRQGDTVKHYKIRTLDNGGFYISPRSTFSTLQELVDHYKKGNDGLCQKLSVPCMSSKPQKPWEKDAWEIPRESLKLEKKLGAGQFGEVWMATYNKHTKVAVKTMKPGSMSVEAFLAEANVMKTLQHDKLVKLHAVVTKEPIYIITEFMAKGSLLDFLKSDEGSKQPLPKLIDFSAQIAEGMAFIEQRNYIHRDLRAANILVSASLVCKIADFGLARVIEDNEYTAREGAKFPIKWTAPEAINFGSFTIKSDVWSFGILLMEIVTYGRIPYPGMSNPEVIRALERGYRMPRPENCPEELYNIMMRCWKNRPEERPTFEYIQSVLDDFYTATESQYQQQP
# Runt-SMMHC FRET = Runt domain-CBFb-SMMHC interaction inhibition. Q01196+Q13951. Cerulean-Runt/Venus-CBFb-SMMHC FRET ratio 530/480, 1 h. inhibition, % at 20 µM. 220,000 compounds, 0.74% hits;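 active means mean inhibition across duplicate retests at 20 µM reaching about 50%, limit read from the data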;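 further: inhibitors lower the FRET ratio by blocking Runt binding to CBFb-SMMHC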
# RanGTP-Imp inh = disruptors of Ran-importin-beta complex formation – biochemical, FRET, CFP-Ran, YFP-importin-beta, homogeneous, primary screen; cell-free CFP-Ran/YFP-importin-beta FRET ratio; inhibition, % (no concentration beside the values); 300,000 compounds, 1.1% hits; AID 2216;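 active means more than half of the replicate wells show a fall in the fluorescence ratio signal beyond about 16%, limit read from the data, passing the limit was not always enough; inconclusive means exactly half of the replicate wells pass the set limit; inactive means fewer than half of replicates pass the limit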
# Hits are given with their value; 0 = inactive; ? = inconclusive; - = no result shown.
SMILES,Runt-CBFb FRET,p97 ATPase inh,Tb hexokinase,Hck-Nef inh,Runt-SMMHC FRET,RanGTP-Imp inh
Cc1c(O)ccc2c(CN3CCOCC3)cc(=O)oc12,-,-,-,-,-,53
Cc1ccc(SCC(=O)OCC(=O)NCc2cccs2)cc1C,-,-,-,-,-,0
CCN(CC)c1ccc2c(Cl)c(Br)c(=O)oc2c1,0,0,0,0,0,43
CCN(CC)Cc1nc2c(c(=O)[nH]1)C1(CCCCC1)Cc1ccccc1-2,0,0,0,0,0,30
COc1ccc(-c2cc(-c3ccccc3)c(C#N)c(S(C)=O)n2)cc1 (stereo unspecified),0,0,0,0,0,0
O=C(COc1ccccc1C(=O)N/N=C\c1ccc(O)c(O)c1)N/N=C/c1ccc(O)c(O)c1,0,19,0,0,0,0
O=C(CCN1C(=O)/C(=C/c2ccco2)SC1=S)Nc1ccc(O)cc1C(=O)O,-,-,-,-,-,0
O=C(CSc1nc2ncc(Cl)cc2[nH]1)NCC(=O)Nc1ccc(F)c(F)c1F,0,0,0,61.2,0,0
COc1ccc(-n2c3nc4ccccc4nc3c3c(=N)oc(C)nc32)cc1,65.5,0,0,0,128.7,0
CCOC(=O)/C(C#N)=C/c1c(N2CCN(c3ccccc3)CC2)nc2c(C)cccn2c1=O,-,-,-,-,-,0
COc1ccccc1OCC(=O)N(Cc1nnc(-c2ccccc2Cl)o1)C1CC1,-,-,-,-,-,0
O=C(OCCN1C(=O)c2ccccc2C1=O)c1ccccc1,0,0,0,0,0,-
COc1cc(N)c(C(=O)c2nccc3cc(OC)c(OC)cc23)cc1OC,-,-,-,-,-,0
COc1ccccc1[C@@H]1C(c2cccc(Cl)c2)=NN(c2ccccc2)[C@H]1C(=O)N1CCOC1=O,0,0,0,0,73,27
Cc1cccn2c(=O)c3cc(S(=O)(=O)c4ccccc4)c(=N)n(Cc4ccco4)c3nc12,-,0,0,0,-,93
COc1ccccc1-n1cnc2cc(NCc3ccccc3O)ccc21,0,0,0,0,0,41.6
CCOC(=O)C1CCN(c2nc3ccccc3n2CC(=O)c2ccccc2)CC1,0,0,0,0,0,21.2
COc1ccc(C(=O)Nc2ccc(NC(=O)c3ccco3)cc2)cc1,-,-,-,-,-,0
CCc1cc2c(=O)nc3n(c2s1)Cc1ccccc1/C3=C(/O)c1ccccc1Cl,0,0,0,0,57,0
Cc1cccn2c(=O)c(/C=C(\C#N)C(=O)NCc3ccco3)c(N3CCC(C(N)=O)CC3)nc12,71,0,0,0,-,0
Cc1ccc(NC(=O)CCC(=O)N/N=C/c2ccc([N+](=O)[O-])o2)cc1C,0,0,0,0,0,21
CCc1cc(=O)oc2c(CNCc3ccccc3F)c(O)c(Cl)cc12,-,-,-,-,-,35.9
Cc1c(O)ccc2c(-c3ccccc3)cc(=O)oc12,-,-,-,-,-,0
O=C(O)c1cc(-c2ccc(/C=C3\NC(=O)N(c4ccccc4)C3=O)o2)ccc1Cl,0,0,0,0,82,0
O=Cc1ccc(O)c2ncccc12,0,0,0,0,74.3,0
SMILES,Runt-CBFb FRET,p97 ATPase inh,Tb hexokinase,Hck-Nef inh,Runt-SMMHC FRET,RanGTP-Imp inh
O=c1[nH]c(N/N=C\c2ccc3c(c2)OCO3)nc2ccccc12,0,0,0,0,0,16
Cc1cccn2c(=O)c3cc(C(=O)NCCN4CCOCC4)n(Cc4ccccc4)c3nc12,0,-,-,-,0,-
CCOCCCn1c(=NC(C)=O)c(C#N)cc2c(=O)n3cccc(C)c3nc21,59,0,0,0,88,123
O=C(NNC(=O)c1cc(-c2ccco2)nc2ccccc12)c1ccccc1,0,0,0,0,0,0
C/C(N)=C(/C#N)C(=O)COC(=O)CNC(=O)c1ccc(Cl)cc1Cl,0,0,0,0,0,37
COc1ccccc1NS(=O)(=O)c1cc(NC(=O)c2cccs2)ccc1N1CCCCC1,0,0,0,0,0,0
COc1ccc(/C(O)=C/c2nc3ccccc3n(-c3ccccc3)c2=O)cc1,0,0,0,0,0,46.7
COc1ccc(C2CC(c3cccs3)=NN2c2nc(-c3ccccc3)cs2)cc1OC (stereo unspecified),0,0,0,0,0,56
COc1ccc(/C=N/NC(=O)c2ccccc2O)cc1Cn1cc([N+](=O)[O-])cn1,0,0,0,0,0,0
C=CCNC(=O)c1cc(Cl)ccc1[N+](=O)[O-],0,0,0,0,0,0
Cc1cccn2c(=O)c(/C=C(\C#N)C(=O)NCc3ccco3)c(N3CCCCC3)nc12,65,0,0,0,60,0

# Screens as filed in PubChem BioAssay.
